This is a sample that favours compounds with a hit; in the whole collection about 1.7% have one here.
CAL PDZ FP-1: inhibitors of human CAL PDZ peptide binding | inhibition, % at 24.9 µM | 300,000 tested, 0.92% active | AID 602252 | Q9HD26 | purified CAL PDZ, TMR-peptide fluorescence polarization, 1 h;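 active = mean inhibition of at least 30% with at least half of replicates also reaching 30%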;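 note: 0% = DMSO neutral control and 100% = excess unlabeled competitor peptide PRC23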
LANA DNA inh: inhibitors of KSHV LANA C-terminal domain DNA binding; AID 504423; MBP-C-LANA/FAM-LBS DNA binding, fluorescence polarization; inhibition, % at 9 µM; 340,000 tested, 0.078% active;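 active = highest replicate inhibition at or above 60% at 9 µM, even if other replicates fall short; inactive = all replicates below 60% inhibition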;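 note: 0% = neutral control wells and 100% = 4 µM acridine orange control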
APOBEC3G inh: inhibitors of human APOBEC3G DNA deaminase; inhibition, % at 20 µM; recombinant A3G, ssDNA deamination FAM/TAMRA fluorescence; Q9HC16; 330,000 tested, 0.28% active; AID 493012;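 active = inhibition of at least 40% at 20 µM, with no more than 30% in the related APOBEC3A deaminase screen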;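 note: plate controls were DMSO wells with A3G for no effect and wells lacking A3G enzyme for full effect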
Target sequence (Q9HC16 whole entry, looked up): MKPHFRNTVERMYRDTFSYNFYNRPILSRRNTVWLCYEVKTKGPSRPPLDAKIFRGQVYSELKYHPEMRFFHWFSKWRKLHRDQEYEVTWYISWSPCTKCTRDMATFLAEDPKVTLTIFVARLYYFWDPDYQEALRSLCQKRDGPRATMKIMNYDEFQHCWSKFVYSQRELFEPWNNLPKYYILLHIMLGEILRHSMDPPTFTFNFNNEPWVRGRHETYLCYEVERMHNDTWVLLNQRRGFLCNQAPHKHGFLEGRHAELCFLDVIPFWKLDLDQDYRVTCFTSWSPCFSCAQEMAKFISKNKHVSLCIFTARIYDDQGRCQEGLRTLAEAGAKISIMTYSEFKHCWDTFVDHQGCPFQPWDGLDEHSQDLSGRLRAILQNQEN
APOBEC3A inh: blocks human APOBEC3A ssDNA deamination | P31941 | recombinant A3A, FAM/TAMRA ssDNA deamination fluorescence | inhibition, % at 20 µM | 330,000 tested, 0.41% active | AID 493011;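 active = at least 40% inhibition at 20 µM here, with at most 30% in a related deaminase screen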;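 note: plate controls were A3A with DMSO for no effect and wells lacking A3A enzyme for full effect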
Keap1-Nrf2 PPI: inhibitors of human Keap1-Nrf2 protein-protein interaction; inhibition, % at 9.4 µM; Keap1 Kelch-Nrf2 peptide fluorescence polarization, 1536-well; Q14145; 340,000 tested, 0.15% active; in the data active = inhibition above about 12%;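 note: human Keap1 Kelch domain with fluorescein labeled Nrf2 9mer peptide probe; 0% = neutral control wells and 100% = peptide positive control; higher means more block of Keap1 binding to Nrf2 peptide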
CAL PDZ FP-2: inhibitors of human CAL PDZ peptide binding; Q9HD26; purified CAL PDZ, TMR-peptide fluorescence polarization, 1 h; inhibition, % at 20 µM; 330,000 tested, 0.02% active; AID 504414;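 active = highest replicate inhibition of at least 40%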;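 note: plate controls were DMSO neutral control wells for no effect and unlabeled competitor peptide control wells for full effect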
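Test system: tagged CAL PDZ domain / Buffer or medium: sodium phosphate/NaCl buffer pH 7.4 with TCEP, IgG, Thesit / Reagent: TMR-labelled reporter peptide T*-PRC34 bound in PDZ groove / Compound dosing: single point, 20 µM / Schedule: 1 h incubation at room temperature before polarization reading / Technique: fluorescence polarization (mP) / Benchmarks: unlabelled peptide, DMSO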
APOBEC3A confirm: APOBEC3A (human) deaminase inhibition, confirmed; shares compounds with APOBEC3A inh; recombinant A3A, ssDNA deaminase UDG fluorescence assay; inhibition, % at 20 µM; 1,400 tested, 63% active;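 active = inhibition reaching a set limit, 80% of the first screen's cutoff, at 20 µM in any replicate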;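 note: plate controls were DMSO wells with A3A for no effect and wells lacking A3A enzyme for full effect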
UDG A3A counter: counter-screen for APOBEC3A inhibitors: UDG. 1,000 tested, under 10 active. AID 504714. UDG counterscreen, FAM/TAMRA uracil oligo fluorescence. inhibition, % at 20 µM. shares compounds with APOBEC3A inh; call rule not given here
An asterisk follows results filed as active.

O=C(c1cccc(S(=O)(=O)N2CCCCCC2)c1)N1CCN(c2ccccc2F)CC1 was read as CAL PDZ FP-1 5.6, LANA DNA inh -0.3, APOBEC3G inh -8.1, APOBEC3A inh -3.0, Keap1-Nrf2 PPI -6.0 and CAL PDZ FP-2 -3.3.
`CCCCCCCn1ccc(=N)cc1` gave CAL PDZ FP-1 -0.6, LANA DNA inh -0.1, APOBEC3G inh 18.9, APOBEC3A inh 74.3*, Keap1-Nrf2 PPI -3.2, CAL PDZ FP-2 -2.1, APOBEC3A confirm 74.3* and UDG A3A counter -1.0.
`COc1cc(C(=O)OCC(=O)Nc2cccc(S(=O)(=O)N3CCCC3)c2)ccc1OCC(C)C` gave CAL PDZ FP-1 -1.2, LANA DNA inh -0.1, APOBEC3G inh -6.3, APOBEC3A inh -0.3, Keap1-Nrf2 PPI -4.1 and CAL PDZ FP-2 -2.4.
For Cc1ccc(S(=O)(=O)N2C(=O)CCC2C(=O)O/N=C(\N)c2ccc([N+](=O)[O-])cc2)cc1 (centres undefined) the results were CAL PDZ FP-1 -1.7, LANA DNA inh -0.4, APOBEC3G inh 2.3, APOBEC3A inh 0.5, Keap1-Nrf2 PPI 3.9 and CAL PDZ FP-2 -0.3.
C[n+]1c(/C=C/c2ccc3c(c2)OCO3)ccc2ccccc21 was read as CAL PDZ FP-1 -5.0, LANA DNA inh -1.5, APOBEC3G inh 20.2, APOBEC3A inh 86.0*, Keap1-Nrf2 PPI -7.9, CAL PDZ FP-2 -0.3, APOBEC3A confirm 86.6* and UDG A3A counter -2.4.
CCc1ccc(-c2ccc(SCC(=O)NCC3CCCO3)nn2)cc1 (centres undefined) was read as CAL PDZ FP-1 -0.2, LANA DNA inh -1.2, APOBEC3G inh -10.7, APOBEC3A inh -1.7, Keap1-Nrf2 PPI 2.3 and CAL PDZ FP-2 -0.3.
For Cc1ccccc1C1CC(=O)Oc2cc(O)ccc21 (centres undefined) the results were CAL PDZ FP-1 -3.2, LANA DNA inh 32.8, APOBEC3G inh -2.0, APOBEC3A inh 1.0, Keap1-Nrf2 PPI 10.2 and CAL PDZ FP-2 -0.4.
Screening Cc1ccc(S(=O)(=O)N(C)CC(=O)NCCCc2ccccc2)cc1 returned LANA DNA inh 0.6, APOBEC3G inh -2.6, APOBEC3A inh -1.6, Keap1-Nrf2 PPI -4.2 and CAL PDZ FP-2 -1.3.
For Nc1nnc(SCC(=O)N2CCN(Cc3ccccc3)CC2)s1 the results were CAL PDZ FP-1 2.1, LANA DNA inh -2.4, APOBEC3G inh 19.6, APOBEC3A inh 64.0*, Keap1-Nrf2 PPI -4.7, CAL PDZ FP-2 -0.2 and APOBEC3A confirm 23.9.
`CN(CC(=O)Nc1ccc(Cl)c(C(F)(F)F)c1)C(=O)c1cccc2cccnc12` gave CAL PDZ FP-1 -2.8, LANA DNA inh -0.2, APOBEC3G inh -7.2, APOBEC3A inh -6.2, Keap1-Nrf2 PPI 0.6 and CAL PDZ FP-2 -1.8.
Screening O=C(COc1ccccc1Cl)N1CCN(c2ccccn2)CC1 returned CAL PDZ FP-1 -2.9, LANA DNA inh -2.1, APOBEC3G inh 6.5, APOBEC3A inh 41.7*, Keap1-Nrf2 PPI -4.0, CAL PDZ FP-2 -1.6 and APOBEC3A confirm 1.8.
O=C(c1ccc(OC2CCN(C/C=C/c3ccccc3)CC2)cc1)N1CCCC1 was read as CAL PDZ FP-1 -5.9, LANA DNA inh -0.7, APOBEC3G inh -5.8, APOBEC3A inh -5.0, Keap1-Nrf2 PPI 0.3 and CAL PDZ FP-2 -2.0.
`O=C(Nc1ccc(C(=O)N2CCCCC2)cc1)C1CC1` gave CAL PDZ FP-1 41.9*, LANA DNA inh 0.6, Keap1-Nrf2 PPI 3.8 and CAL PDZ FP-2 0.0.
O=C(CC12CCC(CC1)C2)NCc1ccc2c(c1)OCO2 was read as CAL PDZ FP-1 6.2, LANA DNA inh -1.8, APOBEC3G inh -2.9, APOBEC3A inh 44.4*, Keap1-Nrf2 PPI -4.1, CAL PDZ FP-2 -3.5, APOBEC3A confirm -3.7 and UDG A3A counter -0.6.
For Cn1c(=N)n(CC(=O)c2ccc(Br)s2)c2ccccc21 the results were CAL PDZ FP-1 -6.3, LANA DNA inh 0.2, APOBEC3G inh -4.0, APOBEC3A inh -1.2 and Keap1-Nrf2 PPI -3.5.

Screens from PubChem.
